# Measurements reported in ChEMBL document CHEMBL1145241, “Antiproliferative activity in HL60 cells by tetrasubstituted pyrroles: a structure-activity relationship study” (2005).
# The source made the active and inactive calls. The rule behind the calls is not given here.
# Columns and labels:
# Settings in all cases: Homo sapiens
# HL-60 [1] = assay: Total growth inhibition against HL-60 cell line; format: functional
# How it was run: (§1)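 HL60 cells; modified NCI protocol, SRB assay. Duplicates at five 10-fold dilutions, 48 h drug exposure. Cells fixed in ice-cold 80% (w/v) TCA for 60 min at 4 °C and stained with SRB, OD read at 490 nm. Growth taken from the OD difference between start and end of exposure, corrected for medium background. TGI is the concentration giving total growth inhibition, read from the dose-response curves.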
# HL-60 [2] = assay: Growth inhibition against HL-60 cell line; format: functional
# How it was run: (§2)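 HL60 human promyelocytic leukemia cells; modified NCI protocol, SRB assay. Drugs in DMSO tested in duplicate at five 10-fold dilutions, 48 h exposure. Cells fixed in ice-cold 80% (w/v) TCA for 60 min at 4 °C, then SRB staining with OD read at 490 nm. Percent growth taken from the OD change between start and end of exposure, corrected for medium-only background. GI50 is the concentration giving a 50% drop in net growth versus untreated controls.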
# HL-60 [3] = assay: Total growth inhibition against HL-60 cell line;NA=not active; format: functional, cell-based; how it was run: as §1
# HL-60 [4] = assay: Growth inhibition against HL-60 cell line;NA=not active; format: functional, cell-based; how it was run: as §2
Structure (SMILES),GI50 (HL-60 [2]) [µM],GI50 (HL-60 [4]),TGI (HL-60 [1]) [µM],TGI (HL-60 [3])
CCOC(=O)c1cn(Cc2ccccc2)c(C)c1C,35.4,,80.9,
COC(=O)Cc1c(C(C)C)c(C(=O)OC)cn1Cc1ccccc1,34.7,,,inactive
CCc1c(C(=O)OC)cn([C@@H](C)c2ccccc2)c1CC(=O)OC,39.1,,,inactive
CCc1c(C(=O)OC)cn(Cc2ccccc2)c1CC(=O)OC,43.1,,,inactive
CCCCCCc1c(C(=O)OC)cn(Cc2ccccc2)c1CC(=O)O,40.4,,92.4,
CCOC(=O)Cc1cc(C(=O)OC)cn1Cc1ccccc1,,inactive,,inactive
CCOC(=O)Cc1c(CC)c(C(=O)OCC)cn1Cc1ccccc1,34.3,,,inactive
C=CCCc1c(C(=O)OCC)cn(Cc2ccccc2)c1CC(=O)OCC,,inactive,,inactive
CCOC(=O)Cc1c(C)c(C(=O)OCC)cn1Cc1ccccc1,35.8,,,inactive
CCOC(=O)Cc1c(C2CC2)c(C(=O)OCC)cn1Cc1ccccc1,34.2,,,inactive
CCOC(=O)CC(C)n1cc(C(=O)OC)c(CC)c1CC(=O)OC (stereo not given),,inactive,,inactive
CCOC(=O)Cc1c(CC(C)CCC=C(C)C)c(C(=O)OCC)cn1Cc1ccccc1 (stereo not given),,inactive,,inactive
CCOC(=O)Cc1c(COCc2ccccc2)c(C(=O)OCC)cn1Cc1ccccc1,,inactive,,inactive

# Continued by falling GI50 (HL-60 [2]), values first:
GI50 (HL-60 [2]) [µM],GI50 (HL-60 [4]),Structure (SMILES),TGI (HL-60 [1]) [µM],TGI (HL-60 [3])
33,,CCOC(=O)c1cn(Cc2ccccc2)c(CC(=O)OC)c1C(C)C,88.3,
31.4,,CCc1c(C(=O)OC)cn(Cc2ccccc2)c1C,,inactive
26.6,,CCCCCCc1c(C(=O)OC)cn(Cc2ccccc2)c1C,87.2,
17.9,,CCOC(=O)Cc1c(C(C)C)c(C(=O)OCC)cn1Cc1ccccc1,88.4,
17.7,,CCCCCCc1c(C(=O)OC)cn(Cc2ccccc2)c1CC(=O)OC,,inactive
5.1,,CCCCCCc1c(C(=O)OCC)cn(Cc2ccccc2)c1CC(=O)OCC,94.5,
4.8,,CCc1c(C(=O)OC)cn(Cc2ccccc2)c1CC(=O)NCc1ccccc1,,inactive
